MT stabilizer: microtubule stabilizers in HeLa cells. HeLa tubulin immunostaining HCS, 24 h; share of cells brighter than vehicle mean+2SD. % tubulin-high responders, % at 10 µM. 200,000 tested, 0.83% active. AID 2205;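 active = plate Z-score above 3 for both tubulin-high and condensed-nucleus cell shares, with cell loss under 80%, at 10 µM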;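 also: anti alpha tubulin signal scored within the nucleus-defined area of each cell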
Autophagy mod: alters autophagy in cells | MEF GFP-LC3 puncta imaging; test concentration mostly 10 µM | calls only at 10 µM (by protocol) | 190,000 tested, 0.98% active;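 active = percentage of spot-positive cells more than 3 SD above its plate mean, without a fluorescence outlier flag or 80% toxicity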;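 also: spot-positive cell cutoff set from DMSO-treated cells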
Dynein transport: dynein cargo transport inhibition; 3617.4 mouse cells, GR-EGFP nuclear translocation imaging; test concentration mostly 20 µM; stimulated with dexamethasone, 1 µM; active compounds read low; z-score, hits read low; 220,000 tested, 0.47% active; AID 1381;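 active = plate z-score of nuclear minus cytoplasmic receptor signal below a set negative limit, without overly bright fluorescence or cell loss, cut at about -3.5 in these data, passing the limit was not always enough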;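 also: z-score of nuclear minus cytoplasmic ring GR-EGFP intensity difference per well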
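medium = tetracycline-free induction medium containing charcoal-stripped FBS | also added = 1.0 µM final dexamethasone stimulus | schedule = 48 h induction, 1 h compound, 30 min dex at 37 °C | technique = fixed, Hoechst-stained cells imaged at 10x for EGFP | measure = GR-EGFP nuclear translocation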
bCat nuc transl: modulators of beta-catenin nuclear translocation; nuclear translocation activity, % at 5 µM; AID 1665; 190,000 tested, 0.3% active; HeLa beta-catenin nuclear translocation, immunofluorescence imaging;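 active = nuclear translocation activity above 50% at 5 µM, with a well cell count of 50 or more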;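 also: per-cell ratio of nuclear to cytoplasmic median beta-catenin stain intensity; plate controls were DMSO negative control for no effect and GSK-3 inhibitor IX positive control for full effect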
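Test system: human HeLa cells, endogenous beta-catenin. Times: 24 h compound exposure, 37°C. Measured by: beta-catenin immunofluorescence imaging with DAPI.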
CHOP inhibitor: CHOP inhibition in unfolded protein response; CHO-K1 CHOP-promoter luciferase, tunicamycin-induced, 15-18 h; inhibition, % at 10 µM; 220,000 tested, 3.8% active; AID 2732;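 active = compounds that reduced the stress-induced luciferase reporter signal by more than about 70% of percent inhibition, limit read from the data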;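 also: 0% = tunicamycin plus vehicle and 100% = wells without tunicamycin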
L major viab: reduces viability of Leishmania major promastigotes | resazurin fluorescence viability | inhibition, % at 10 µM | 200,000 tested, 9% active; in the data active = inhibition above about 50%;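 also: promastigotes grown with compound for 44 hours at 28 °C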
* hit, by the source's call. An excerpt weighted towards active compounds, which were near 12% of everything screened.

What do the screens show for `CCSC1=N/C(=C\C=C2/Oc3ccccc3N2CC)C(=O)S1`?
Dynein transport: 0.352; bCat nuc transl: 0.8; CHOP inhibitor: 7.8

Results for COc1cc2cc(CN(Cc3cccs3)C(=S)Nc3ccc(C)cc3)c(=O)[nH]c2cc1OC ?
MT stabilizer: 3.8; Autophagy mod: inactive; Dynein transport: 2.64; bCat nuc transl: 2.2; CHOP inhibitor: 7.2; L major viab: 97.9*

Results for COc1ccc2[nH]c(C)c(CCNC(=S)Nc3ccc(C)cc3)c2c1 ?
MT stabilizer: 2.5; Autophagy mod: inactive; Dynein transport: -1.62; bCat nuc transl: -1.7; CHOP inhibitor: 13.5; L major viab: 91.7*

Results for O=[N+]([O-])c1cccc(N/N=C/c2cccc(O)c2O)c1 ?
MT stabilizer: 3.5; Autophagy mod: inactive; Dynein transport: -0.279; bCat nuc transl: 8.5; CHOP inhibitor: 2.1; L major viab: 90.1*

How did CCOC(=O)C1=C(C)N=C2c3ccccc3C(=O)C2C1c1ccc(C)cc1 (stereo unspecified) do in these assays?
MT stabilizer: 1.9; Autophagy mod: inactive; Dynein transport: 0.771; bCat nuc transl: -1.6; CHOP inhibitor: 73.9*; L major viab: 5.1

Results for CCCCNC(=O)NS(=O)(=O)c1ccc(NC(=O)C(NC(N)=O)C(C)CC)cc1 (stereo unspecified) ?
Dynein transport: -0.72; bCat nuc transl: -0.3; CHOP inhibitor: -2.7

How did Cc1cc(Nc2cnc3ccccc3n2)n(-c2ccccc2)n1 do in these assays?
MT stabilizer: 3.0; Autophagy mod: inactive; Dynein transport: 0.000355; bCat nuc transl: 1.0; CHOP inhibitor: 24.2; L major viab: 67.1*

How did CCOC(=O)C1(Cc2cccc(Cl)c2)CCCN(C(=O)C2CC2)C1 (stereo unspecified) do in these assays?
MT stabilizer: 3.7; Autophagy mod: inactive; Dynein transport: -0.341; bCat nuc transl: -2.4; CHOP inhibitor: -24.9; L major viab: -0.8

How did O=C(NCCc1ccccc1)C(c1cccs1)N(C(=O)CCl)c1ccc(Cl)cc1 (stereo unspecified) do in these assays?
MT stabilizer: 6.9; Autophagy mod: inactive; Dynein transport: -3.49; bCat nuc transl: -0.4; CHOP inhibitor: 110.6*; L major viab: 100.5*

What do the screens show for `COc1cccc(CN2CCCC(C(=O)c3ccc4c(c3)OCO4)C2)c1O` (stereo unspecified)?
MT stabilizer: 2.8; Autophagy mod: inactive; Dynein transport: 1.37; bCat nuc transl: -0.6; CHOP inhibitor: 12.4; L major viab: 82.5*

How did Cc1ccc(-c2csc(/C=C3\SC(C)C(=O)N3CC(=O)Nc3ccccc3F)n2)cc1 (stereo unspecified) do in these assays?
Dynein transport: -0.878; bCat nuc transl: 0.5; CHOP inhibitor: 92.6*

How did O=C(CN1C(=O)c2cccc3cccc1c23)N1CCN(Cc2ccc3c(c2)OCO3)CC1 do in these assays?
MT stabilizer: 3.1; Autophagy mod: inactive; Dynein transport: -0.26; bCat nuc transl: 2.4; CHOP inhibitor: 56.6; L major viab: 88.1*

How did O=C(C1CCC(CNS(=O)(=O)c2cccc3cccnc23)CC1)N1CCc2ccccc21 (stereo unspecified) do in these assays?
MT stabilizer: 5.9; Autophagy mod: active; Dynein transport: 0.321; CHOP inhibitor: 24.1; L major viab: 28.3

Results for COc1cccc(C(=O)Nc2nc3ccccc3[nH]2)c1 ?
MT stabilizer: 2.8; Autophagy mod: inactive; Dynein transport: 0.916; CHOP inhibitor: 0.1; L major viab: 28.8

Results for CCc1ccc(NC(=O)CSc2nc3cc(C(=O)OC)ccc3c(=O)n2CC2CCCO2)cc1 (stereo unspecified) ?
MT stabilizer: 2.8; Autophagy mod: inactive; Dynein transport: 0.922; bCat nuc transl: 1.0; CHOP inhibitor: 93.6*; L major viab: -4.5

Results for CC(=O)Nc1cc(C(=O)c2ccccc2)ccc1N1CCOCC1 ?
MT stabilizer: 3.3; Autophagy mod: inactive; Dynein transport: -0.118; bCat nuc transl: -3.7; CHOP inhibitor: 19.9; L major viab: 1.4

What do the screens show for `CCCc1cc(=O)[nH]c(SCC(=O)c2cc(C)n(-c3c(C)n(C)n(-c4ccccc4)c3=O)c2C)n1`?
MT stabilizer: 2.3; Autophagy mod: inactive; Dynein transport: -0.793; bCat nuc transl: -2.6; CHOP inhibitor: 0.0; L major viab: -10.2

How did Cc1c(Br)c(O)c(Br)c2sc(=O)oc12 do in these assays?
Dynein transport: -0.656; bCat nuc transl: -4.2; CHOP inhibitor: -0.7

How did CC(=O)Nc1ccc(/C=N/NC(=S)NC(C)C)cc1 do in these assays?
MT stabilizer: 2.5; Autophagy mod: inactive; Dynein transport: 0.216; bCat nuc transl: -2.2; CHOP inhibitor: -12.9; L major viab: -8.4

What do the screens show for `Cc1ccc(C)n1-n1cnc2sc3c(c2c1=O)CCCCC3`?
MT stabilizer: 3.4; Autophagy mod: inactive; Dynein transport: -0.125; bCat nuc transl: 3.6; CHOP inhibitor: 33.8; L major viab: -3.5

Results for COc1ccccc1N1CCN(C(=O)COc2ccc(C)cc2Br)CC1 ?
MT stabilizer: 4.8; Autophagy mod: inactive; Dynein transport: -0.433; bCat nuc transl: 1.2; CHOP inhibitor: 44.5; L major viab: 2.2

How did Cc1cccc(C)c1NC(=S)N(Cc1ccccc1)Cc1cccs1 do in these assays?
MT stabilizer: 1.7; Autophagy mod: inactive; Dynein transport: -0.377; bCat nuc transl: -0.6; CHOP inhibitor: 19.3; L major viab: 58.0*

What do the screens show for `CC1CCc2nc(NC(=O)Nc3ccc4c(c3)OCO4)sc2C1` (stereo unspecified)?
MT stabilizer: 2.8; Autophagy mod: inactive; Dynein transport: -0.708; bCat nuc transl: -0.7; CHOP inhibitor: 84.2*; L major viab: -4.6

Results for O=C(/C=C/c1ccccc1Cl)N1CCN(c2ncccn2)CC1 ?
MT stabilizer: 4.0; Autophagy mod: inactive; Dynein transport: 0.167; CHOP inhibitor: 0.9; L major viab: 58.9*

How did Cc1ccc(C(=O)/C=C/c2cn(CN3CCN(C)CC3)c3ccccc23)cc1 do in these assays?
MT stabilizer: 2.5; Autophagy mod: inactive; Dynein transport: -0.715; bCat nuc transl: 3.2; CHOP inhibitor: 82.4*; L major viab: 2.6

What do the screens show for `CCOC(=O)C1CCCN(CCC(=O)Nc2cccc(F)c2)C1` (stereo unspecified)?
MT stabilizer: 2.5; Autophagy mod: inactive; Dynein transport: -0.0911; bCat nuc transl: -1.8; CHOP inhibitor: 1.6; L major viab: -6.1

How did CC(=C/C(=O)O)/C(=C/c1ccccc1)C(=O)O do in these assays?
MT stabilizer: 4.0; Autophagy mod: inactive; Dynein transport: 0.383; bCat nuc transl: -1.2; CHOP inhibitor: 41.8; L major viab: -3.3

Results for O=C(CSc1nc2ccccc2o1)Nc1nc2ccc(Br)cc2s1 ?
MT stabilizer: 1.5; Autophagy mod: inactive; Dynein transport: -1.01; bCat nuc transl: 3.7; CHOP inhibitor: 92.9*; L major viab: -0.3
